Assay results from publication PMC4028150 (Chembiochem : a European journal of chemical biology, 2013).
Where a SMILES comes first, the peptide text is derived from it. Where no end group is shown, it is not given here.

What was measured:
[1] = biological target: SCF^Fbx4 (Fbx4-dependent TRF1 ubiquitination) (UniProt P54274); test: In vitro TRF1 ubiquitination assay; format: biochemical; details: versus wild-type peptide (IC50 = 205.9 µM)
In short: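 TRF1ΔMyb (E. coli; Ni-NTA, tag cleaved, gel filtration, Mono-Q/Mono-S) was prelabelled with GST-cyclin B/Cdk1 in 50 mM Tris pH 8.0, 10 mM MgCl2, 10 mM ATP and 2 µCi [γ-33P]ATP for 1 hr, then kinase-depleted on glutathione resin. It was incubated with E1, UbcH5a, SCFFbx4, ubiquitin, methylated ubiquitin, energy-regenerating system and increasing peptide at 30°C for 2.5 hrs. SDS-PAGE and phosphorimaging followed. IC50 came from loss of polyubiquitination.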

[2] = test system: SCF^Skp2 (p27 ubiquitination); test: In vitro p27 ubiquitination assay; format: biochemical; details: E1, hCdc34 (E2), Cks1, p27 phosphorylated by cyclin E-Cdk2, SCF^Skp2; 2 hrs, 30°C; Figure S3
[3] = biological target: T1, TRF1_(TRFH) (residues 58-268) (UniProt P54274 58-268); test: fluorescence polarisation
T1 sequence (looked up): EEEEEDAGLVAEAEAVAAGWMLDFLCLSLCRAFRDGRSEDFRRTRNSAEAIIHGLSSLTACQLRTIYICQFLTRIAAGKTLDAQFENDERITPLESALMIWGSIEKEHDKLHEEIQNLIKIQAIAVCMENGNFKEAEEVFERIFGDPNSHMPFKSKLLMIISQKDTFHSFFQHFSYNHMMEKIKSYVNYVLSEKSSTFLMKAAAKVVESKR

Molecule	decrease of IC50 compared to wild-type peptide [1]	effect on the ubiquitination of p27 [2]	Kd [3]
CC[C@H](C)[C@H](NC(=O)[C@@H]1CCCN1C(=O)[C@@H](N)CCSC)C(=O)N[C@@H](Cc1ccccc1)C(=O)N[C@@H](Cc1c[nH]c2ccccc12)C(=O)N[C@@H](CCCCN)C(=O)N[C@@H](Cc1ccccc1)C(=O)N[C@@H](Cc1c[nH]cn1)C(=O)N[C@@H](CCCNC(=N)N)C(=O)N[C@@H](CCSC)C(=O)N[C@@H](CO)C(=O)N[C@@H](CCCCN)C(=O)N[C@@H](CCSC)C(=O)NCC(=O)N[C@H](C(=O)NCC(N)=O)[C@@H](C)O [Design 1] (H-MPIFWKFHRMSKMGTG-NH2)	more than 6 fold	no effect	
KKMDVCGGLSD-NH2 (also: 7-hydroxycoumarin-3-carboxylic acid label, position not given here) [Control 2]			> 10000 µM
MPCFYLAHEL-NH2 (also: 7-hydroxycoumarin-3-carboxylic acid label, position not given here) [Wild-Type peptide (Fbx4 residues 339-348)]			41.8 µM
SMTWRGKPAHMIFGKM-NH2 (also: 7-hydroxycoumarin-3-carboxylic acid label, position not given here) [Control 1]			> 250 µM
MPIFWKFHRMSKMGTG-NH2 (designed binder, also: 7-hydroxycoumarin-3-carboxylic acid label, position not given here) [Design 1]			23.3 µM
MPIFWKAHRMSKMGTG-NH2 (designed binder, also: 7-hydroxycoumarin-3-carboxylic acid label, position not given here) [Design 3]			17.3 µM
MPIAWKFHRMSKMGTG-NH2 (designed binder, also: 7-hydroxycoumarin-3-carboxylic acid label, position not given here) [Design 2]			47.8 µM
